Screens as filed in PubChem.
Shown are actives, neighbours in structure and some others; about 1.3% of the full set was active somewhere.
Diaph inh CS = inhibits diaphorase or chemically oxidizes, flagging diaphorase assay artifacts; AID 1217; inhibition, % at 20 µM; 190,000 tested, 0.69% active; diaphorase resazurin-to-resorufin fluorescence, NADH, 16 min; bacterial (C. kluyveri) enzyme, not human;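 active means primary screen inhibition at 20 µM above a set limit, cut at about 50% in these data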
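Benchmarks: positive control wells lacking NADH, neutral wells with DMSO only. System: bacterial diaphorase enzyme (C. kluyveri). Input: 0.14 U/mL diaphorase, enzyme working solution. Detection: resorufin fluorescence, excitation 544 nm, emission 590 nm. Times: 16-min room-temperature incubation before reading.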
G6PDH counter = inhibits Leuconostoc G6PDH, flagging false hits in G6PDH-based assays; inhibition, % at 5 µM; Purified L. mesenteroides G6PDH, diaphorase/resazurin coupled fluorescence, 45 min; 200,000 tested, 0.12% active; in the data active means inhibition above about 50%
HKDC1 inh = inhibitors of human hexokinase HKDC1; Q2TB90; recombinant HKDC1, G6PDH/diaphorase resazurin coupled fluorescence; inhibition, % at 20 µM; 340,000 tested, 0.16% active; AID 493160;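 active means inhibition above about 35% when tested at 20 µM, limit read from the data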
Target sequence (Q2TB90 whole entry, looked up): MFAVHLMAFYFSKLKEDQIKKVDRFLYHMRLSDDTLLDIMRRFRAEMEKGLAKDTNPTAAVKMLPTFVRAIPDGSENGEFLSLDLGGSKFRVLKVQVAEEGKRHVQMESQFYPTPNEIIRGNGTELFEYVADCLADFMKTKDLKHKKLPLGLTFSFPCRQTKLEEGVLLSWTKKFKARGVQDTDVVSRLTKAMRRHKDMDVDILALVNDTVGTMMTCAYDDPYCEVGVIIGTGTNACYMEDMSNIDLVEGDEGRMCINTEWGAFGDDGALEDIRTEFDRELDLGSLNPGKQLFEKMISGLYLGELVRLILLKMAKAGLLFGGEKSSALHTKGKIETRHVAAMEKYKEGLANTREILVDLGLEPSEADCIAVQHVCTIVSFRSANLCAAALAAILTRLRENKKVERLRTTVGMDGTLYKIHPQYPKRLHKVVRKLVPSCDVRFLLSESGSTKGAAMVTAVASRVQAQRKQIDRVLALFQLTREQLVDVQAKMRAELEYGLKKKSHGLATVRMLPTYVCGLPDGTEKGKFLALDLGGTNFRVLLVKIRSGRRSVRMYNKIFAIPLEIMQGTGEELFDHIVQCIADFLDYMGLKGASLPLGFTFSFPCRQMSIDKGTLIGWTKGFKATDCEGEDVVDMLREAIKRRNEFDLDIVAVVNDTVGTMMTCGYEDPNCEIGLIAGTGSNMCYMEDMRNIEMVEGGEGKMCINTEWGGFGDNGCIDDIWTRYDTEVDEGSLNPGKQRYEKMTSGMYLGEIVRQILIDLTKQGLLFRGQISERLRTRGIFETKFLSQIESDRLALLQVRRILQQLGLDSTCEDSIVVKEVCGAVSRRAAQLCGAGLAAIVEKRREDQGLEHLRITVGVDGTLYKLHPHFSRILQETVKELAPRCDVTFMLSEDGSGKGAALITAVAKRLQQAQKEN
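Test system: HK5 enzyme. Quantity: 5 µg/mL HK5 final. Reagent: glucose and ATP substrates. Schedule: 90 min reaction incubation at room temperature, dark. Technique: resazurin-to-resorufin fluorescence via G6PDH and diaphorase coupling, 525/613 nm. Control set: DMSO wells with and without enzyme mix.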
PfGluPho inh = PfG6PD (Plasmodium falciparum) enzyme inhibition; PfGluPho enzyme, NADPH resazurin-diaphorase fluorescence; inhibition, % at 20 µM; 350,000 tested, 0.78% active; AID 504690;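 active means inhibition reaching at least a set limit at 20 µM in the primary screen, cut at about 59% in these data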
Diaphorase act = activates diaphorase or chemically reduces, flagging diaphorase assay artifacts; Diaphorase/resazurin coupled assay, resorufin fluorescence, 16 min; stronger effect = higher value; 1 = vehicle wells, 0 = NADH-free wells; activation factor at 20 µM; 190,000 tested, 0.005% active;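 active means diaphorase activity raised at least twofold by the compound at 20 µM; inactive means activation factor below 2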
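Material: Clostridium kluyveri diaphorase, purified enzyme; Quantity: enzyme 0.07 U/mL final; Medium: HEPES pH 7.4 buffer with MgCl2 and Tween 20; Dosing: single compound dose of 20 µM, 1% DMSO final; Schedule: 16 min reaction at room temperature; Measured by: red resorufin fluorescence at 544/590 nm excitation/emission.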
HKDC1 act conf2 = confirmation of human HKDC1 activators | recombinant HKDC1, G6PDH/diaphorase resazurin fluorescence; stronger effect = lower value | shares compounds with HKDC1 inh | inhibition, % at 20 µM | 740 tested, 14% active | AID 504708;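 active means inhibition at or below a set negative limit, negative inhibition meaning the enzyme was activated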
PfGluPho conf = PfG6PD inhibition, single-dose confirmed. shares compounds with PfGluPho inh. recombinant PfGluPho, NADPH-diaphorase-resazurin fluorescence. inhibition, % at 20 µM. 2,400 tested, 34% active;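 active means inhibition of at least 50% at 20 µM in any single replicate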
Diaph ctr 10uM = inhibits diaphorase or oxidizes, flagging false PfG6PD hits; diaphorase-coupled resazurin reduction, fluorescence, NADPH 10 uM; 820 tested, 39% active; inhibition, % at 20 µM; shares compounds with PfGluPho inh; AID 504862;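 active means average inhibition reaching 50% or more with the compound at 20 µM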;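 further: resorufin red fluorescence formed as diaphorase reduces resazurin using NADPH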
Diaph ctr 30uM = diaphorase inhibition or oxidation at 30 uM NADPH. inhibition, % at 20 µM. AID 504863. Diaphorase/resazurin coupled assay, resorufin fluorescence. shares compounds with PfGluPho inh. 820 tested, 29% active;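 active means inhibition averaging 50% or more, tested at 20 µM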
Hits are given with their value; – = inactive; · = no result shown.

SMILES | Diaph inh CS | G6PDH counter | HKDC1 inh | PfGluPho inh | Diaphorase act | HKDC1 act conf2 | others
N#CC(C#N)=Cc1ccc(C=C(C#N)C#N)cc1 | · | · | 38 | – | · | –
Cc1cc(N2CCNCC2)nc2ccccc12 | · | · | – | – | · | ·
O=c1c2ccccc2[se]n1-c1ccccc1 | 70 | – | – | 127 | – | – | PfGluPho conf=113;Diaph ctr 10uM=–;Diaph ctr 30uM=–
COc1cc(/C=C2\C[C@H]3[C@@H]4CC=C5C[C@@H](N6CCCC6)CC[C@]5(C)[C@H]4CC[C@]3(C)[C@H]2O)cc(OC)c1OC | · | · | – | – | · | ·
N#CC1=C(N)Oc2c(c(=O)sc3ccccc23)C1c1ccncc1 (centres undefined) | – | – | – | – | – | –
O=C(/C=C/c1ccccc1)N1Cc2ccccc2-n2nncc2C1 | · | · | · | – | · | ·
COc1ccc(OC)c(N2C(=O)NC(=O)/C(=C/c3ccc([N+](=O)[O-])s3)C2=O)c1 | – | – | – | 62 | – | · | PfGluPho conf=–
NNC(N)=O | · | · | – | – | · | ·
O=C1NC(=O)C(=Cc2ccc(-c3ccc(Cl)cc3)o2)C(=O)N1 | · | · | – | 77 | · | ·
COC(=O)C1CN(C#N)N(c2ccc(Cl)cc2)C12c1ccccc1-c1ccccc12 (centres undefined) | – | – | 87 | – | – | –
Cc1ccc2c(c1)=NC(=O)/C(=C/c1c(O)[nH]c(=O)[nH]c1=O)C=2 | · | · | – | – | · | ·
Cn1c(=O)c2c(nc(N/N=C/c3c(O)n(C4CCCCC4)c(=S)[nH]c3=O)n2C)n(C)c1=O | · | · | – | – | · | -49
Cc1cc(N2CCCC2)ccc1C=C(C#N)C#N | – | – | – | – | – | ·
O=C1CC=C2C3CC4N(CCC45c4ccccc4N1C25)CC3=CCO (centres undefined) | · | · | – | – | · | ·
Cc1ccc2c(C)c3ccc4ccccc4c3c[n+]2c1 | · | · | – | – | · | -65
O=C1NC(=S)N(c2ccc(F)cc2)C(=O)/C1=C\c1ccoc1 | – | – | 51 | – | – | –
CCCCCn1c(NC(=O)c2ccco2)c(C(=O)OCC)c2nc3ccccc3nc21 | 68 | – | – | – | – | ·
COc1ccc2c(c1O)-c1c(OC)c(OC)cc3c1[C@H](C2)N(C)CC3 | · | · | – | – | · | ·
CN1Cc2cnnn2-c2ccccc2C1c1ccccc1 (centres undefined) | · | · | – | – | · | ·
O=C(O)CC1OCC=C2CN3CCC45c6ccccc6NC4C1C2CC35 (centres undefined) | · | · | – | – | · | ·
CCOC(=O)c1c(-n2c(C)cc(/C=C3\C(=O)NC(=O)N(C)C3=O)c2C)sc2c1CCCC2 | – | – | 51 | – | – | –
O=C1NC(=O)C(=Cc2ccc(-c3ccc(S(=O)(=O)N4CCOCC4)cc3)o2)C(=O)N1 | · | · | – | 73 | · | ·
CCCCCCCCCOc1ccc2[nH]cc(CCN)c2c1 | – | – | · | · | 3.3 | ·
COc1ccc(CC2C(=O)NC(C)C(=O)N(C)C3C(=O)N(C)C(Cc4ccc(O)c(c4)Oc4ccc(cc4)C3O)C(=O)NC(C)C(=O)NC(C)C(=O)N2C)cc1 (centres undefined) | · | · | – | – | · | ·
CN1CC[C@@]2(C)c3cc(O)ccc3N(C)[C@@H]12 | · | · | – | 83 | · | – | PfGluPho conf=104;Diaph ctr 10uM=74;Diaph ctr 30uM=–
SMILES | Diaph inh CS | G6PDH counter | HKDC1 inh | PfGluPho inh | Diaphorase act | HKDC1 act conf2 | others
Cc1cc(/C=C2\C(=O)NC(=O)N(c3ccc(Cl)cc3)C2=O)c(C)n1-c1sc2c(c1C#N)CCCC2 | – | – | 69 | – | – | –
COC(=O)C1=C(c2ccc(-c3ccccc3)c(F)c2)C[C@@H]2CC[C@H]1N2C(=O)N1CCOCC1 | · | · | – | – | · | ·
COC(=O)N1Cc2ccccc2-n2nncc2C1 | · | · | · | – | · | ·
CS(=O)(=O)c1ccc(C2=C(CNC(=O)c3nccs3)[C@H]3CC[C@@H](C2)N3Cc2ccccc2)cc1 | · | · | · | – | · | ·
CCN1C(=O)/C(=C\c2ccc([N+](=O)[O-])s2)C(=O)NC1=S | – | – | · | · | – | ·
NC(=O)c1ccc(N=Cc2c(O)n(Cc3ccco3)c(=O)[nH]c2=O)cc1 | · | · | 36 | – | · | –
O=C1CC=C2C3CC4N(CCC45c4cc(O)c(O)cc4N1C25)CC3=CCBr (centres undefined) | · | · | 45 | 126 | · | –
Cc1ccc(N2C(=O)NC(=O)/C(=C\c3cc(C)n(-c4ccc(C(=O)O)cc4)c3C)C2=O)cc1 | · | · | – | – | · | ·
CC[C@H](C)/C=C(C)/C=C/C1=CC2=C(Cl)C(=O)[C@@](C)(OC(C)=O)C(=O)C2=CO1 | · | · | 63 | – | · | –
C[C@@H]1CN([C@H](C)CO)C(=O)CCCn2cc(nn2)CO[C@H]1CN(C)C(=O)Oc1cccc2ccccc12 | · | · | · | – | · | ·
CCN(CC)c1ccc(N=Cc2c(O)n(Cc3ccco3)c(=O)[nH]c2=O)cc1 | · | · | – | – | · | ·
COC(=O)C1=C(C(=O)OC)SC2(S1)C(C(=O)OC)=C(C(=O)OC)Sc1c2ssc1=O | · | · | – | 86 | · | -89 | PfGluPho conf=60;Diaph ctr 10uM=–;Diaph ctr 30uM=–
CC1(C)C(C(=O)N2CCN(c3ccc(Cl)cc3)CC2)C1(C)C | · | · | – | – | · | ·
Cc1ccc2c(c1)=C/C(=C\c1c(O)[nH]c(=S)[nH]c1=O)C(=O)N=2 | 54 | – | · | · | – | ·
CC(C)COC(=O)N1Cc2ccccc2-n2nncc2C1 | · | · | · | – | · | ·
COc1ccc(OC)c(N2C(=O)/C(=C/c3ccco3)C(=O)NC2=S)c1 | · | · | 82 | – | · | –
O=C(N/N=C\C1C(=O)NC(=S)N(c2ccccc2)C1=O)c1ccc(O)cc1 (centres undefined) | 65 | – | – | – | – | ·
O=[N+]([O-])c1cccc(NP(=O)(N2CC2)N2CC2)c1 | · | · | – | – | · | ·
O=C(O)CC1OCC=C2CN3CCC45C6=CC(=O)C(=O)C([N+](=O)[O-])=C6NC4C1C2CC35 (centres undefined) | · | · | 43 | 107 | · | – | PfGluPho conf=105;Diaph ctr 10uM=91;Diaph ctr 30uM=97
COC1/C=C/C=C(\C)Cc2cc(O)c(Cl)c(c2)N(C)C(=O)CC(OC(=O)C(C)C)C2(C)OC2C(C)C2CC1(O)NC(=O)O2 (centres undefined) | · | · | – | – | · | ·
CCCN1CCc2cccc3c2[C@H]1Cc1ccc(O)c(O)c1-3 | · | · | – | 86 | · | · | PfGluPho conf=82;Diaph ctr 10uM=–;Diaph ctr 30uM=–
CC1CC2(C)C(=CC1=O)CCC1C3CCC(C)(O)C3(C)CC3OC312 (centres undefined) | · | · | – | – | · | ·
Cc1cc(=O)oc2c(C)c(OCC(=O)N3CCC(C(=O)O)(c4ccccc4)CC3)ccc12 | · | · | – | – | · | ·
COc1ccc2[nH]cc(CCN)c2c1 | – | – | – | – | – | ·
